Where “and” joins values, the source holds several entries; their conditions need not be identical. Equal entries are not always repeated. Records with an inconclusive call do not appear. Calls of active or inactive are those of the source.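 The calls were made as follows: active = compound whose fitted half-maximal viability-loss concentration is within ten times its top tested dose in every test run; inconclusive = test runs disagree, or a weak flat or poorly fitted curve; inactive = every test run inactive.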
System: not listed separately
Test: cytotoxicity in HMLE_sh_eGFP control cells, dose response, counter-screen for breast cancer stem cell project, cell-based, luminescence, powder samples, set 5 (AID 504533)
Details: HMLE_sh_eGFP viability, CellTiter-Glo luminescence, 72 h; at 19.5 µM (top of the series)
Summary of the method: (§1)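 System: HMLE breast epithelial cells expressing shRNA against eGFP. Buffer or medium: serum-free CSC screening medium. Dosing: 100 nL compound pinned into each well. Times: about 72 h compound exposure at 37 °C. Technique: CellTiter-Glo luminescence, reagent diluted 1:3 in PBS. Measure: cell viability. Benchmarks: DMSO neutral control, 160 µM puromycin positive control.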

With `CC(C)c1ccc(/C=C/C(=O)N(C)C2=NCCS2)cc1` as the molecule, how does the activity change, negative = viability loss read?
Its activity change, negative = viability loss is 10.1% (inactive).

With `Cn1c(C(=O)NC2=NCCS2)cc2ccccc21` as the molecule, how does the activity change, negative = viability loss read?
The activity change, negative = viability loss was -5.73% (inactive).

Which activity change, negative = viability loss does the source give for `N#Cc1ccc(/C=C/C(=O)NC2=NCCS2)cc1` here?
The activity change, negative = viability loss was -10.2% (inactive).

For `C/C(=C\C(=O)NC1=NCCS1)c1ccc(C)cc1`, which activity change, negative = viability loss is on record?
Its activity change, negative = viability loss is -3.46% (inactive).

For `Cc1csc(NC(=O)c2ccc(COC(C)C)o2)n1`, which activity change, negative = viability loss is on record?
The activity change, negative = viability loss was -0.134% (inactive).

Which activity change, negative = viability loss does the source give for `N#Cc1cnc(NC(=O)c2ccc(COc3ccccc3)o2)s1` here?
Its activity change, negative = viability loss is -1.72% (inactive).

Which activity change, negative = viability loss does the source give for `Cc1cc(C)c(OCC(=O)N/N=C/c2ccc[nH]2)c(C)c1` here?
The activity change, negative = viability loss was 1.17% (inactive).

Which activity change, negative = viability loss does the source give for `O=C(Nc1nncs1)c1ccc(COc2ccccc2)o1` here?
The activity change, negative = viability loss was 3.92% (inactive).

Which activity change, negative = viability loss does the source give for `CCN(CC)C(=O)c1ccc(COc2ccccc2)o1` here?
The activity change, negative = viability loss was 6.38% (inactive).

For `COCc1ccc(C(=O)Nc2nc(C)cs2)o1`, which activity change, negative = viability loss is on record?
Its activity change, negative = viability loss is 15.3% (inactive).

For `CC(C)c1ccc(/C=C/C(=O)Nc2nc3ccccc3s2)cc1`, which activity change, negative = viability loss is on record?
The activity change, negative = viability loss was -0.373% (inactive).

For `Cc1cc(Br)ccc1OCC(=O)N/N=C/c1ccc[nH]1`, which activity change, negative = viability loss is on record?
The activity change, negative = viability loss was -25.7% (inactive).

Which activity change, negative = viability loss does the source give for `CC(C)NC(=O)c1ccc(COc2ccccc2)o1` here?
Its activity change, negative = viability loss is -2.28% (inactive).

For `Cc1csc(NC(=O)c2ccc(COc3ccccc3S(C)(=O)=O)o2)n1`, which activity change, negative = viability loss is on record?
The activity change, negative = viability loss was 2.08% (inactive).

With `Cc1coc(NC(=O)/C=C/c2ccc(C(C)C)cc2)n1` as the molecule, how does the activity change, negative = viability loss read?
The activity change, negative = viability loss was -6.75% (inactive).

For `Cc1coc(NC(=O)c2ccc(COc3ccccc3)o2)n1`, which activity change, negative = viability loss is on record?
The activity change, negative = viability loss was 3.69% (inactive).

Which activity change, negative = viability loss does the source give for `Cc1csc(NC(=O)c2ccc(CS(=O)(=O)c3ccccc3)o2)n1` here?
Its activity change, negative = viability loss is -13.3% (inactive).

Which activity change, negative = viability loss does the source give for `C/C(=C\C(=O)NC1=NCCS1)c1ccc(CC(C)C)cc1` here?
Its activity change, negative = viability loss is 17.8% (inactive).

For `Cc1csc(NC(=O)c2ccc(COC(C)(C)C)o2)n1`, which activity change, negative = viability loss is on record?
The activity change, negative = viability loss was -4.37% (inactive).

Same assay, conditions: HMLE_sh_eGFP viability, CellTiter-Glo luminescence, 72 h; at 30 µM (top of the series)

With `Cc1ccc2cc(C(=O)NC3=NCCS3)n(C)c2c1` as the molecule, how does the activity change, negative = viability loss read?
The activity change, negative = viability loss was -4.12% (inactive).

System: HMLE_sh_eGFP viability, CellTiter-Glo luminescence, 72 h
Test: as above
Details: not given
Summary of the method: as §1

Which AC50 does the source give for `CC(C)Cc1ccc(/C=C/C(=O)NC2=NCCS2)cc1` here?
Its AC50 is 3.27 µM.

Which AC50 does the source give for `COc1cccc(OCc2ccc(C(=O)Nc3nc(C)cs3)o2)c1` here?
Its AC50 is 2.64 µM.

For `Cc1csc(NC(=O)c2ccc(COCc3ccccc3)o2)n1`, which AC50 is on record?
Its AC50 is 19.6 µM.

Which AC50 does the source give for `Cc1csc(NC(=O)c2ccc(CCc3ccccc3)o2)n1` here?
The AC50 was 9.08 µM.

Which AC50 does the source give for `Cc1cccc(OCc2ccc(C(=O)Nc3nc(C)cs3)o2)c1` here?
The AC50 was 0.656 µM and 4.39 µM.

Which AC50 does the source give for `Cc1csc(NC(=O)c2ccc(CNc3ccccc3)o2)n1` here?
The AC50 was 5.09 µM.

Reference: PubChem BioAssay AID504533 (Broad Institute, 2011)
